The record followed here is ChEMBL document CHEMBL1667757, “Efficient and novel one-pot synthesis of antifungal active 1-substituted-8-aryl-3-alkyl/aryl-4H-pyrazolo[4,5-f][1,2,4]triazolo[4,3-b][1,2,4]triazepines using solid support” (2011).

What all share (type): functional
Assay [1] concerns Rhizopus. The experiment in a line: Antifungal activity against Rhizopus species at 500 ug after 24 hrs by paper disc technique. The conditions noted are these: for zone of inhibition at 500 µg/disc: Rhizopus, 24 h, read-out: DIZ. Summed up: (§1)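 Paper disc diffusion on double-layer potato dextrose agar: 15 mL sterile base topped with 15 mL medium seeded at 40 °C with spores from ten-day cultures; streptomycin added to prevent bacterial growth. Compounds dissolved in DMF at 500 or 1000 µg/mL and applied to 6 mm filter paper discs on chilled seeded plates. Plates incubated at 28 ± 2 °C. Inhibition zone measured from disc centre at 24 h, percent inhibition calculated as (C − T)/C × 100. Fluconazole at same concentrations served as standard.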

Assay [2] relates to Rhizopus. Kind of assay: Antifungal activity against Rhizopus species at 1000 ug after 24 hrs by paper disc technique. The conditions noted are these: for zone of inhibition at 1000 µg/disc: Rhizopus, 24 h, read-out: DIZ. Summed up:
as §1

The test system of assay [3] is Aspergillus niger. The experiment in a line: Antifungal activity against Aspergillus niger at 1000 ug after 24 hrs by paper disc technique. As to conditions: for zone of inhibition at 1000 µg/disc: Aspergillus niger, 24 h, read-out: DIZ. Summed up: as §1
The subject of assay [4] is Aspergillus flavus. The experiment in a line: Antifungal activity against Aspergillus flavus at 1000 ug after 24 hrs by paper disc technique. As to conditions: for zone of inhibition at 1000 µg/disc: Aspergillus flavus, 24 h, read-out: DIZ. Summed up: as §1
In assay [5] the test system is Penicillium sp. The experiment in a line: Antifungal activity against Penicillium species at 1000 ug after 24 hrs by paper disc technique. The conditions noted are these: for zone of inhibition at 1000 µg/disc: Penicillium sp., 24 h, read-out: DIZ. Summed up: as §1
Assay [6] deals with Aspergillus flavus. Kind of assay: Antifungal activity against Aspergillus flavus at 500 ug after 24 hrs by paper disc technique. The conditions noted are these: for zone of inhibition at 500 µg/disc: Aspergillus flavus, 24 h, read-out: DIZ. Summed up:
as §1

In assay [7] the test system is Aspergillus niger. The experiment in a line: Antifungal activity against Aspergillus niger at 500 ug after 24 hrs by paper disc technique. As to conditions: for zone of inhibition at 500 µg/disc: Aspergillus niger, 24 h, read-out: DIZ. Summed up: as §1
Assay [8] deals with Penicillium sp. The experiment in a line: Antifungal activity against Penicillium species at 500 ug after 24 hrs by paper disc technique. The conditions noted are these: for zone of inhibition at 500 µg/disc: Penicillium sp., 24 h, read-out: DIZ. Summed up: as §1

The structures appear in SMILES notation.

As for `Cc1n[nH]c2c1C=Nc1nnc(-c3ccccc3)n1N2`, the Activity in assay [1] is 53.33%; in assay [2] it was 60.66%; in assay [6], 33.33%; in assay [7] it was 36.66%; in assay [8], 10%. In addition, the zone of inhibition at 500 µg/disc was found to be 32 mm in assay [1], 20 mm in assay [6], 22 mm in assay [7] and 6 mm in assay [8]. The zone of inhibition at 1000 µg/disc in assay [2] is 40 mm; in assay [3], 32 mm; in assay [4] it was 24 mm; in assay [5] it was 8 mm. Besides, the percent inhibition in assay [3] amounted to 53.33%; in assay [5], 13.33%. Moreover, in assay [4], the percent growth inhibition is on record as 40%.
Take `Cc1n[nH]c2c1C=Nc1nnc(-c3ccc(Cl)cc3)n1N2`: the Activity in assay [1] is on record as 51.66%; in assay [2], 60.66%; in assay [6], 36.66%; in assay [7], 38.33%; in assay [8] it was 13.33%. Moreover, the zone of inhibition at 500 µg/disc in assay [1] was 31 mm; in assay [6] it was 22 mm; in assay [7], 23 mm; in assay [8], 8 mm. Moreover, the zone of inhibition at 1000 µg/disc was found to be 40 mm in assay [2], 32 mm in assay [3], 24 mm in assay [4] and 9 mm in assay [5]. For the same molecule, the percent inhibition in assay [3] is given as 53.33%; in assay [5] it was 15%. This molecule also returned a percent growth inhibition in assay [4] of 40%.
Take `C1=Nc2nnc(-c3ccccc3)n2Nc2c1c(-c1ccccc1)nn2-c1ccccc1`: the Activity in assay [1] is recorded as 66.66%; in assay [2], 65%; in assay [6], 35.36%; in assay [7], 33.33%; in assay [8], 8.33%. Besides, the zone of inhibition at 500 µg/disc in assay [1] was found to be 36 mm; in assay [6], 21 mm; in assay [7] it was 20 mm; in assay [8] it was 5 mm. Further, the zone of inhibition at 1000 µg/disc in assay [2] came out at 39 mm; in assay [3] it was 31 mm; in assay [4], 21 mm; in assay [5], 2 mm. In addition, the figures for the percent inhibition in assay [3] and in assay [5] were 51.66% and 3.33%, respectively. In assay [4], this molecule displayed a percent growth inhibition of 35.36%.
On to `Brc1ccc(-c2nn(-c3ccccc3)c3c2C=Nc2nnc(Cc4ccccc4)n2N3)cc1`, for which the Activity is 46.66% in assay [1]; 40% in assay [2]; 33.33% in assay [6]; 3.33% in assay [7]; 8.33% in assay [8]. The zone of inhibition at 500 µg/disc amounted to 28 mm in assay [1], 20 mm in assay [6], 2 mm in assay [7] and 5 mm in assay [8]. Also, the zone of inhibition at 1000 µg/disc in assay [2] was 24 mm; in assay [3], 14 mm; in assay [4], 8 mm. Also, in assay [3], the percent inhibition amounted to 23.33%. In addition, in assay [4], the percent growth inhibition came out at 13.33%.
As for `Clc1ccc(-c2nnc3n2Nc2c(c(-c4ccc(Br)cc4)nn2-c2ccccc2)C=N3)cc1`, the Activity in assay [1] is given as 60.66%; in assay [2], 53.33%; in assay [6], 36.66%; in assay [7], 53.33%; in assay [8], 15%. Moreover, the zone of inhibition at 500 µg/disc in assay [1] was determined as 40 mm; in assay [6] it was 22 mm; in assay [7] it was 32 mm; in assay [8], 9 mm. For the same molecule, the zone of inhibition at 1000 µg/disc in assay [2] was determined as 32 mm; in assay [3], 21 mm; in assay [4] it was 24 mm; in assay [5] it was 8 mm. Moreover, the results for the percent inhibition in assay [3] and in assay [5] were 35.36% and 13.33%, respectively. This molecule also registered a percent growth inhibition in assay [4] of 40%.
For the molecule `O=[N+]([O-])c1ccc(-c2nnc3n2Nc2c(c(-c4ccc(Br)cc4)nn2-c2ccccc2)C=N3)cc1`, the Activity in assay [1] was 40%; in assay [2], 35.36%; in assay [6], 31.33%; in assay [7] it was 23.33%; in assay [8], 3.33%. Moreover, the zone of inhibition at 500 µg/disc in assay [1] amounted to 24 mm; in assay [6], 18 mm; in assay [7] it was 14 mm; in assay [8], 2 mm. Besides, the zone of inhibition at 1000 µg/disc came out at 21 mm in assay [2], 2 mm in assay [3], 8 mm in assay [4] and 5 mm in assay [5]. Also, the percent inhibition was determined as 3.33% in assay [3] and 8.33% in assay [5]. The percent growth inhibition in assay [4] came out at 13.33%.
Turning to `Brc1ccc(-c2nn(-c3ccccc3)c3c2C=Nc2nnc(-c4ccccc4)n2N3)cc1`, the Activity in assay [1] came to 42.66%; in assay [2], 38%; in assay [6], 31.33%; in assay [7], 3.33%; in assay [8], 8.33%. In addition, the zone of inhibition at 500 µg/disc in assay [1] was 26 mm; in assay [6], 18 mm; in assay [7], 2 mm; in assay [8], 5 mm. In addition, the zone of inhibition at 1000 µg/disc in assay [2] turned out to be 22 mm; in assay [3], 12 mm; in assay [4], 6 mm; in assay [5], 8 mm. Besides, the percent inhibition came to 21.33% in assay [3] and 13.33% in assay [5]. Also, in assay [4], the percent growth inhibition was 11.33%.
For the molecule `O=[N+]([O-])c1ccc(-c2nn(-c3ccccc3)c3c2C=Nc2nnc(-c4ccccc4)n2N3)cc1`, the Activity in assay [1] amounted to 65%; in assay [2], 66.66%; in assay [6], 40%; in assay [7] it was 51.66%; in assay [8], 12.98%. The zone of inhibition at 500 µg/disc in assay [1] was 39 mm; in assay [6], 24 mm; in assay [7], 31 mm; in assay [8], 7 mm. Also, the zone of inhibition at 1000 µg/disc in assay [2] was 36 mm; in assay [3] it was 20 mm; in assay [4], 22 mm; in assay [5], 9 mm. The results for the percent inhibition in assay [3] and in assay [5] were 33.33% and 15%, respectively. In assay [4], this molecule yielded a percent growth inhibition of 36.66%.
With `O=[N+]([O-])c1ccc(-c2nn(-c3ccccc3)c3c2C=Nc2nnc(Cc4ccccc4)n2N3)cc1`, the Activity in assay [1] is given as 46.66%; in assay [2], 40%; in assay [6], 33.33%; in assay [7], 3.33%. The zone of inhibition at 500 µg/disc came out at 28 mm in assay [1], 20 mm in assay [6] and 2 mm in assay [7]. Further, the zone of inhibition at 1000 µg/disc in assay [2] amounted to 24 mm; in assay [3], 14 mm; in assay [4], 8 mm. Moreover, the percent inhibition in assay [3] was determined as 23.33%. The percent growth inhibition in assay [4] stood at 13.33%.
As to `O=[N+]([O-])c1ccc(-c2nn(-c3ccccc3)c3c2C=Nc2nnc(-c4ccc([N+](=O)[O-])cc4)n2N3)cc1`, the Activity in assay [1] amounted to 30%; in assay [2], 38.33%; in assay [6] it was 5%; in assay [7], 13.33%. Further, the zone of inhibition at 500 µg/disc worked out at 18 mm in assay [1], 3 mm in assay [6] and 8 mm in assay [7]. The figures for the zone of inhibition at 1000 µg/disc in assay [2], in assay [3] and in assay [4] were 23 mm, 15 mm and 9 mm, respectively. In assay [3], the percent inhibition is given as 25%. The molecule further returned a percent growth inhibition in assay [4] of 15%.
For the molecule `OC(Cn1cncn1)(Cn1cncn1)c1ccc(F)cc1F` [FLUCONAZOLE], the Activity was 63.33% in assay [1]; 70% in assay [2]; 58.33% in assay [6]; 70% in assay [7]; 86.66% in assay [8]. For the same molecule, the zone of inhibition at 500 µg/disc stood at 38 mm in assay [1], 35 mm in assay [6], 42 mm in assay [7] and 52 mm in assay [8]. The zone of inhibition at 1000 µg/disc was 42 mm in assay [2], 48 mm in assay [3], 42 mm in assay [4] and 54 mm in assay [5]. For the same molecule, the values for the percent inhibition in assay [3] and in assay [5] were 80% and 90%, respectively. The molecule also yielded a percent growth inhibition in assay [4] of 70%.
